Marks after values point to notes of the source that are not given here. Blank lines part the entries; values can stand above or below the compound they belong to.
Tests used:
MCF-7 cells = experiment: MCF-7 cell proliferation assay; assay type: cell-based, human; settings: 1 μM
Summary of the method: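 MCF-7 cells were kept in RPMI-1640 with 10% heat-inactivated FBS at 37°C and 5% CO2. Cells were seeded at 10 000 cells/well in phenol red-free RPMI-1640 with 10% charcoal dextran-treated FBS. After 1 day the medium was changed and cells received test compound (0.001–0.1 mM) or 0.5 nM E2, with or without 1 µM tamoxifen. After three days, proliferation was read by colorimetric MTT assay. Mean and SD of six experiments.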

human ERβ = human ERβ (Homo sapiens, UniProt Q92731); experiment: Ligand binding assay for ERβ
human ERα = molecular target: T1, human ERα (Homo sapiens, UniProt P03372); experiment: Ligand binding assay for ERα
T1 sequence (P03372 1-595): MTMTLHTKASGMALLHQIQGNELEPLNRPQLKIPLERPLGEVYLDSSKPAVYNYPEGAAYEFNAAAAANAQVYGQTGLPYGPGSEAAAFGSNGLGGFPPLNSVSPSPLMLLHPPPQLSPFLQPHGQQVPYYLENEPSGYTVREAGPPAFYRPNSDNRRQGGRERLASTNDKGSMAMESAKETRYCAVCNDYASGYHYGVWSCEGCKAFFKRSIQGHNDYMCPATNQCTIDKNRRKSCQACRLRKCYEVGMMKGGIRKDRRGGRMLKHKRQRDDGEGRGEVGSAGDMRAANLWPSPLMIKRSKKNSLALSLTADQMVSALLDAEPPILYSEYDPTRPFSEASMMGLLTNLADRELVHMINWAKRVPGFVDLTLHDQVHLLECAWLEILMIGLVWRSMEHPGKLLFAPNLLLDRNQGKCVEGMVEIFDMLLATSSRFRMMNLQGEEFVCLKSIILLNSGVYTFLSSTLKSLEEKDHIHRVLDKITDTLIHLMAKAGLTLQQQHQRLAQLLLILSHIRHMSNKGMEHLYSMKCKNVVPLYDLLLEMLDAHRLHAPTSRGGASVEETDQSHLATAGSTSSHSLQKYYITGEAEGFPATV

uterus of immature rats = experiment: Uterotrophic assay in immature female rats; assay type: in vivo, Sprague Dawley rats; settings: 3 days; for Body weight, mean / Uterus wet weight, mean / Uterus/body weight: immature female rats; for Change in wet uterine weight: immature rats
Summary of the method: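 Female Sprague Dawley rats were housed at 23±1°C on a standard diet. From postnatal day 20 they were injected s.c. once daily for 3 days at 10 ml/kg in sesame oil. Doses were test compound at 1 g/kg/day or 17α-ethynylestradiol at 0.1 or 3 µg/kg/day; controls got sesame oil. Vaginal opening and clinical signs were monitored. On day 23, 27 h after the last dose, uteri were excised with ovaries attached and weighed. Dunnett's test was used versus controls.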

[1] = system: luminal epithelium of the uterus; experiment: Histology of uterine luminal epithelial cell height in immature rats; assay type: in vivo, Sprague Dawley rats; settings: 3 days
Summary of the method: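 Rats got daily s.c. doses for 3 days from postnatal day 20 and were killed 27 h after the last dose. Uteri were fixed in Bouin's solution for 24 h, paraffin-embedded, cut as 8 µm serial cross sections and H&E-stained. Luminal epithelial cell height was measured by light microscopy in the mid-region of each horn, in five areas from five sections ~160 µm apart. Mean and SD were reported; Dunnett's test compared groups with sesame-oil controls.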

[2] = 1 g kg^−1 day^−1 s.c., vs vehicle-treated controls

Chain of human ERβ (Q92731 whole entry): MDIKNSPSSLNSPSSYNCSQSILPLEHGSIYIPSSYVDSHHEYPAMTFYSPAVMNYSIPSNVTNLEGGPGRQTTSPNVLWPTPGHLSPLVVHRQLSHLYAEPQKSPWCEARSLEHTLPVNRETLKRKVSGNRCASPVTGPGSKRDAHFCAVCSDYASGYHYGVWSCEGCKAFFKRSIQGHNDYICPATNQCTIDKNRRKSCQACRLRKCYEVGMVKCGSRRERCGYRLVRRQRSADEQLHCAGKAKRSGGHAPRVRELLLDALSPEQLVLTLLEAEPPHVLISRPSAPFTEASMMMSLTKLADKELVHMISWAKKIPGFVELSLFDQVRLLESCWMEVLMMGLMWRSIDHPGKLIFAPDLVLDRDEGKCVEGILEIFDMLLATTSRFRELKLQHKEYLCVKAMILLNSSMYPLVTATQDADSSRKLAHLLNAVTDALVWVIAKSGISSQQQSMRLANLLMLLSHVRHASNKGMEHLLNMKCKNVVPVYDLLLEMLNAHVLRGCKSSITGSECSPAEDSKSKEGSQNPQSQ

Compound: CC/C(=C(\c1ccccc1)c1ccc(OCCN(C)C)cc1)c1ccccc1 [tamoxifen]
Effect on MCF-7 proliferation when administered alone (MCF-7 cells): no effect on proliferation

Compound: C#C[C@]1(O)CC[C@H]2[C@@H]3CCc4cc(O)ccc4[C@H]3CC[C@@]21C [17αEE2, 17α-ethynylestradiol, reference compound]
Body weight, mean (uterus of immature rats; 0.1 μg kg^−1 day^−1 s.c.): 47.9 g
Uterus wet weight, mean (uterus of immature rats; 0.1 μg kg^−1 day^−1 s.c.): 41.0 ^** mg
Uterus/body weight (uterus of immature rats; 0.1 μg kg^−1 day^−1 s.c.): 0.87
Body weight, mean (uterus of immature rats; 3 μg kg^−1 day^−1 s.c.): 47.1 g
Uterus wet weight, mean (uterus of immature rats; 3 μg kg^−1 day^−1 s.c.): 115 ^** mg
Uterus/body weight (uterus of immature rats; 3 μg kg^−1 day^−1 s.c.): 2.5
Increase in wet uterine weight compared with vehicle-treated controls (uterus of immature rats; doses of 0.1 and 3 μg kg^−1 day^−1 s.c.): over 1.5 fold
Hypertrophy of the uterine luminal epithelium (luminal height) ([1]; 0.1 μg kg^−1 day^−1 s.c.): only a mild increase in luminal height
Hypertrophy of the uterine luminal epithelium ([1]; 3 μg kg^−1 day^−1 s.c.): marked hypertrophy

Compound: O=C(O)CCCCCCCCCO [10HDA, 10-hydroxydecanoic acid]
IC50 (human ERβ): 140 µM
Effect upon the ability of E2 to bind to ERα (human ERα): little or no effect
Body weight, mean (uterus of immature rats; 1 g kg^−1 day^−1 s.c.): 45.8 g
Uterus wet weight, mean (uterus of immature rats; 1 g kg^−1 day^−1 s.c.): 25.2 mg
Uterus/body weight (uterus of immature rats; 1 g kg^−1 day^−1 s.c.): 0.55
Change in wet uterine weight (uterus of immature rats; 1 g kg^−1 day^−1 s.c.): did not detect an increase
Hypertrophy of the uterine luminal epithelium [1, 2]: mild hypertrophy

Continued, in another order:

IC50 (human ERβ): 6 µM
Effect upon the ability of E2 to bind to ERα (human ERα): little or no effect
Compound: C=C(CC[C@@H](C)[C@H]1CC[C@H]2[C@@H]3CC=C4C[C@@H](O)CC[C@]4(C)[C@H]3CC[C@]12C)C(C)C [24MET, 24-methylenecholesterol]
Body weight, mean (uterus of immature rats; 1 g kg^−1 day^−1 s.c.): 47.5 g
Uterus wet weight, mean (uterus of immature rats; 1 g kg^−1 day^−1 s.c.): 25.9 mg
Uterus/body weight (uterus of immature rats; 1 g kg^−1 day^−1 s.c.): 0.55
Change in wet uterine weight (uterus of immature rats; 1 g kg^−1 day^−1 s.c.): did not detect an increase
Hypertrophy of the uterine luminal epithelium [1, 2]: mild hypertrophy

IC50 (human ERβ): 90 µM
Effect upon the ability of E2 to bind to ERα (human ERα): little or no effect
Compound: O=C(O)/C=C/CCCCCCCO [10H2DA, 10-hydroxy-trans-2-decenoic acid]
Body weight, mean (uterus of immature rats; 1 g kg^−1 day^−1 s.c.): 42.9 ^* g
Uterus wet weight, mean (uterus of immature rats; 1 g kg^−1 day^−1 s.c.): 25.9 mg
Uterus/body weight (uterus of immature rats; 1 g kg^−1 day^−1 s.c.): 0.59
Change in wet uterine weight (uterus of immature rats; 1 g kg^−1 day^−1 s.c.): did not detect an increase
Hypertrophy of the uterine luminal epithelium [1, 2]: mild hypertrophy

IC50 (human ERβ): 17 µM
Effect upon the ability of E2 to bind to ERα (human ERα): little or no effect
Compound: CCCCCCC/C=C/C(=O)O [2DEA, trans-2-decenoic acid]
Body weight, mean (uterus of immature rats; 1 g kg^−1 day^−1 s.c.): 45.9 g
Uterus wet weight, mean (uterus of immature rats; 1 g kg^−1 day^−1 s.c.): 22.9 mg
Uterus/body weight (uterus of immature rats; 1 g kg^−1 day^−1 s.c.): 0.51
Change in wet uterine weight (uterus of immature rats; 1 g kg^−1 day^−1 s.c.): did not detect an increase
Hypertrophy of the uterine luminal epithelium [1, 2]: mild hypertrophy

From publication PMC2529378 (Evidence-based Complementary and Alternative Medicine : eCAM, 2007)
